The results in this text go back to ChEMBL document CHEMBL2380267, “Structural optimization, biological evaluation, and application of peptidomimetic prostate specific antigen inhibitors” (J Med Chem, 2013).

The source made the active and inactive calls. No cut-off for these calls is given here. Non-standard residues stand in square brackets, D forms with d. Residues, ends and D or L forms follow the SMILES beside them. *: point of attachment. X4 = CC1(C)[C@@H]2C[C@H]1[C@]1(C)OB([C@@H](CCCBr)N*)O[C@@H]1C2; dboroNva(5-Br) = OB(O)[C@@H](CCCBr)N*; dboroPhe = OB(O)[C@@H](Cc1ccccc1)N*; Benzoyl(4-I) = O=C(c1ccc(I)cc1)*; X2 = CC(C)C[C@@H](N*)B(O)O; Nle = CCCC[C@H](N)C(=O)O; Cbz = O=C(OCc1ccccc1)*; Ahx = NCCCCCC(=O)O

For series [1], the system named is Mus musculus. The series is described as follows: Biodistribution in tumor of nude mouse xenografted with human LNCAP cells expressing PSA at 230 to 580 uCi after 3 to 4 hrs by gamma counting analysis. The format is ADME, organism-based, Neoplasm. To be noted: in vivo. A digest of the protocol: (§1)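 Single mice sacrificed at 2, 4 and 6 h (or 2 and 4 h). Liver, kidney, heart, brain, muscle and tumor weighed and gamma-counted. Counts corrected for background and decay; %ID/g calculated against 0.01 mL of dosing solution.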
(In xenograft studies the graft and the host belong to different species.)

Another series has as its system Kidney. The series is described as follows: Biodistribution in nude mouse kidney xenografted with human LNCAP cells expressing PSA at 230 to 580 uCi after 2 hrs by gamma counting analysis. The format is ADME, organism-based. To be noted: in vivo. Summed up: as §1
The subject of a further series is Liver. Description: Biodistribution in nude mouse liver xenografted with human LNCAP cells expressing PSA at 230 to 580 uCi after 2 hrs by gamma counting analysis. The format is ADME, organism-based. To be noted: in vivo. Summed up: as §1
Series [2] is described as follows: Half life in ip dosed mouse. To be noted: in vivo. The format is ADME, organism-based. Summed up:
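Four animals sacrificed per time point; plasma counts per second normalised to starting counts.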

Series [3] is described as follows: Selectivity ratio of Ki for bovine pancreas chymotrypsin to Ki for human seminal fluid PSA.
Series [4] is described as follows: Inhibition of bovine pancreas chymotrypsin using Suc-AAPF-AMC as substrate measured for 30 mins by fluorescence assay. Also noted: species or system Bos taurus. A digest of the protocol: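 Inhibitor added from DMSO stock; substrate added last and AMC fluorescence read immediately. Ki = 1/slope × 1/(1+[S]/Km), from V0/Vi−1 plotted against [I].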
Series [5] has as its target T1, Prostate-specific antigen (Homo sapiens, UniProt P07288).
T1 sequence (P07288 whole entry): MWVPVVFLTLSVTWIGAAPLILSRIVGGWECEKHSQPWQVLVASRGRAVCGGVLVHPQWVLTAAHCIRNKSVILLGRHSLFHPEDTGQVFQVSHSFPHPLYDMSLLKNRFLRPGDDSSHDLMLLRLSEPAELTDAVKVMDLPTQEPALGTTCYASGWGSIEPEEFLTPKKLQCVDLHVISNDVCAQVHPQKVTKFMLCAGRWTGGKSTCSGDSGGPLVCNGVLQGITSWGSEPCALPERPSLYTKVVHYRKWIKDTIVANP
The series is described as follows: Inhibition of PSA (unknown origin).

The target in series [6] is T1, Prostate-specific antigen. Description: Inhibition of PSA (unknown origin) using Mu-SRKSQQY-AMC as substrate by fluorescence assay. A digest of the protocol:
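Inhibitor added from DMSO stock. AMC fluorescence (ex 370, em 465 nm) followed over 30 min in triplicate. Ki = 1/slope × 1/(1+[S]/Km), from V0/Vi−1 plotted against [I].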

Series [7] can be described thus: Selectivity ratio of Ki for human seminal fluid PSA to Ki for bovine pancreas chymotrypsin.
Series [8] has as its system LNCaP. Description: Antitumor activity against human LNCAP cells expressing PSA xenografted in nude mouse assessed as tumor incident at 10 mg/kg, iv qd administered 5 days/week for 3 weeks measured after 3 weeks. The format is functional, organism-based. Also noted: dose 10 mg/kg. A digest of the protocol: (§2)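 Nude male mice (n = 10 per group) carrying subcutaneous PSA-producing LNCaP xenografts. Dosed 10 mg/kg iv once daily for three cycles of five consecutive days, compound in sterile saline; controls untreated. Tumor measured by caliper, volume = L × W × H × […]. Tumor size and body weight recorded twice per week.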

Series [9] relates to Mus musculus. Description: Inhibition of free PSA level in nude mouse serum xenografted with human LNCAP cells at 10 mg/kg, iv qd administered 5 days/week for 3 weeks measured 24 hrs post last dose by ELISA relative to control. The class given is functional. A digest of the protocol:
(§3)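 LNCaP xenograft-bearing nude mice dosed 10 mg/kg iv (sterile saline) once daily, five consecutive days/week for three courses; controls untreated. Serum free and total PSA measured by ELISA 24 h after the last dose, also expressed per g tumor.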

In series [10] the test system is Mus musculus. The series is described as follows: Inhibition of total PSA level in nude mouse serum xenografted with human LNCAP cells at 10 mg/kg, iv qd administered 5 days/week for 3 weeks measured 24 hrs post last dose by ELISA relative to control. The class given is functional. Summed up:
as §3

In series [11] the test system is Mus musculus. The series is described as follows: Toxicity in nude mouse xenografted with human LNCAP cells expressing PSA assessed as body weight loss at 10 mg/kg, iv qd measured 5 days/week for 3 weeks. The class given is organism-based. More on the design: dose 10 mg/kg, route intravenous. The following applies: in vivo. Summed up: as §2
In series [12] the test system is LNCaP. Description: Antitumor activity against human LNCAP cells expressing PSA xenografted in nude mouse assessed as delay in tumor growth at 10 mg/kg, iv qd administered 5 days/week for 3 weeks measured after 2 weeks. Also noted: dose 10 mg/kg. The class given is functional, organism-based. Summed up: as §2

On to `CCCC[C@H](NC(=O)[C@H](CCC(N)=O)NC(=O)[C@H](CO)NC(=O)[C@H](Cc1ccccc1)NC(=O)CCCCCNC(=O)c1ccc([125I])cc1)C(=O)N[C@H](CCCBr)B1O[C@@H]2C[C@H]3C[C@H](C3(C)C)[C@]2(C)O1`, for which the Drug uptake entry with Mus musculus [1], in the series on Kidney and in the series with Liver was “Active” each time.

`CCCC[C@H](NC(=O)[C@H](CCC(N)=O)NC(=O)[C@H](CO)NC(=O)[C@H](Cc1ccccc1)NC(=O)CCCCCNC(=O)c1ccc([125I])cc1)C(=O)N[C@H](CCCBr)B(O)O`: the Drug uptake entry in the series with Mus musculus [1], in the series with Kidney and in the series with Liver was “Active” each time.

With `CCCC[C@H](NC(=O)[C@H](CCC(N)=O)NC(=O)[C@H](CO)NC(=O)C[C@H](Cc1ccc2ccccc2c1)NC(=O)CCCCCNC(=O)c1ccc([125I])cc1)C(=O)N[C@H](Cc1ccccc1)B(O)O`, the Drug uptake result with Mus musculus [1], in the series with Kidney and in the series with Liver was “Active” in each case. In [2], this compound gave a half-life of 2.7 h.

In [2], `CCCC[C@H](NC(=O)[C@H](CCC(N)=O)NC(=O)[C@H](CO)NC(=O)[C@H](CO)NC(=O)CCCCCNC(=O)c1ccc([125I])cc1)C(=O)N[C@H](CCCBr)B(O)O` gave a half-life of 0.2 h.

For `CCCC[C@H](NC(=O)[C@H](CCC(N)=O)NC(=O)[C@H](CO)NC(=O)C[C@H](Cc1ccc2ccccc2c1)NC(=O)CCCCCN)C(=O)N[C@H](CCCBr)B(O)O`, in series [3], the Ratio Ki came to 4.94. In [4], this compound displayed a Ki of 506 nM.

`CCCC[C@H](NC(=O)[C@H](CCC(N)=O)NC(=O)[C@H](CO)NC(=O)C[C@H](Cc1ccc2ccccc2c1)NC(=O)CCCCCN)C(=O)N[C@H](Cc1ccccc1)B(O)O`: the Ratio Ki in series [3] is 0.03. Besides, the Ki in series [4] came out at 7.21 nM.

`CCCC[C@H](NC(=O)[C@H](CCC(N)=O)NC(=O)[C@H](CO)NC(=O)CCCCCN)C(=O)N[C@H](CCCBr)B(O)O`: the Ratio Ki in series [3] came out at 0.83. In addition, the Ki in series [4] stood at 251 nM.

Regarding `CCCC[C@H](NC(=O)[C@H](CCC(N)=O)NC(=O)[C@H](CO)NC(=O)CCCCCN)C(=O)N[C@H](Cc1ccccc1)B(O)O`, in [3], the Ratio Ki was determined as 0.17. Moreover, the Ki in series [4] came out at 3.77 nM.

With `O=C(OCc1ccccc1)c1cccc(CC(=O)N2C(=O)[C@@H](Cc3ccc(O)cc3)[C@H]2C(=O)OCc2ccccc2)c1`, in [5], the half-maximal inhibitory concentration (IC50) was found to be 226 nM.

Turning to `CCCC[C@H](NC(=O)[C@H](CCCCN)NC(=O)[C@H](CO)NC(=O)[C@H](CO)NC(=O)OCc1ccccc1)C(=O)N[C@H](Cc1ccccc1)B(O)O` (Cbz-SSK[Nle]-dboroPhe), in series [3], the Ratio Ki came out at 0.11. The Ki in [4] was 18.1 nM.

In the case of `CCCC[C@H](NC(=O)[C@H](CCCCN)NC(=O)[C@H](CO)NC(=O)[C@H](CO)NC(=O)OCc1ccccc1)C(=O)N[C@H](CCCBr)B(O)O` (Cbz-SSK[Nle]-{dboroNva(5-Br)}), the Ratio Ki in series [3] was 8.13. The Ki in series [4] is 197 nM.

In series [6], `CC(C)C[C@H](NC(=O)[C@H](CCCCN)NC(=O)[C@H](CO)NC(=O)[C@@H](N)CO)C(=O)N[C@H](C=O)CCC(N)=O` (H-SSKLQ-aldehyde) had a Ki of 45000 nM.

Turning to `CCCC[C@H](NC(=O)[C@H](CCC(N)=O)NC(=O)[C@H](CO)NC(=O)[C@H](C)NC(=O)CCCCCN)C(=O)N[C@H](Cc1ccccc1)B(O)O` (H-[Ahx]ASQ[Nle]-dboroPhe), the Ratio Ki in series [3] amounted to 0.12. In series [4], this compound gave a Ki of 36.2 nM.

On to `CCCC[C@H](NC(=O)[C@H](CCC(N)=O)NC(=O)[C@H](CO)NC(=O)[C@H](C)NC(=O)CCCCCN)C(=O)N[C@H](CCCBr)B(O)O` (H-[Ahx]ASQ[Nle]-{dboroNva(5-Br)}), for which, in series [3], the Ratio Ki turned out to be 3.18. This compound had a Ki in series [4] of 166 nM.

As for `CCCC[C@H](NC(=O)[C@H](CCC(N)=O)NC(=O)[C@H](CO)NC(=O)[C@H](Cc1ccccc1)NC(=O)CCCCCN)C(=O)N[C@H](CCCBr)B1O[C@@H]2C[C@H]3C[C@H](C3(C)C)[C@]2(C)O1` (H-[Ahx]FSQ[Nle]-X4), the Ratio Ki in [3] was found to be 6.77. Besides, the Ki in [4] stood at 496 nM.

With `CCCC[C@H](NC(=O)[C@H](CCC(N)=O)NC(=O)[C@H](CO)NC(=O)[C@H](Cc1ccccc1)NC(=O)CCCCCN)C(=O)N[C@H](Cc1ccccc1)B(O)O` (H-[Ahx]FSQ[Nle]-dboroPhe), the Ratio Ki came to 450 in [7] and 0.002 in [3]. Besides, the inhibition constant (Ki) in series [4] worked out at 0.135 nM.

`CCCC[C@H](NC(=O)[C@H](CCC(N)=O)NC(=O)[C@H](CO)NC(=O)[C@H](Cc1ccccc1)NC(=O)CCCCCN)C(=O)N[C@H](CCCBr)B(O)O` (H-[Ahx]FSQ[Nle]-{dboroNva(5-Br)}): the result in the series with LNCaP [8] was inactive. In addition, the inhibition in vivo at 10 mg/kg amounted to 23% in the series on Mus musculus [9] and 40% in the series on Mus musculus [10]. Moreover, the Ratio Ki in [3] came to 8.03. Further, the Ki in series [4] was 581 nM. Besides, in the series with Mus musculus [11], the Activity result is listed as “Non-toxic”. Moreover, the outcome in the series with LNCaP [12] was Active.

For `CCCC[C@H](NC(=O)[C@H](CCC(N)=O)NC(=O)[C@H](CO)NC(=O)[C@H](CO)NC(=O)CCCCCN)C(=O)N[C@H](CC(C)C)B(O)O` (H-[Ahx]SSQ[Nle]-X2), the Ratio Ki in [3] came to 3.2. This compound also yielded a Ki in series [4] of 138 nM.

In the case of `CCCC[C@H](NC(=O)[C@H](CCC(N)=O)NC(=O)[C@H](CO)NC(=O)[C@H](Cc1ccccc1)NC(=O)CCCCCNC(=O)c1ccc(I)cc1)C(=O)N[C@H](CCCBr)B(O)O` ({Benzoyl(4-I)-Ahx}-FSQ[Nle]-{dboroNva(5-Br)}), in [3], the Ratio Ki was determined as 10.1. Moreover, affinity in [4] was put at a Ki of 653 nM.

One may read the half-life as how long it takes for the measured level to halve. For orientation: Ki means a measure of affinity in units of concentration, obtained from inhibition or displacement. What is called IC50 is the midpoint of a concentration-inhibition curve. A low value points to greater potency. In general, inhibition in vivo refers to the share of the control response that was lost under treatment. The low end stands for a weak effect, the high end for a strong effect.
